{"data": "Measured values of several laboratories", "target": "Serine/threonine-protein kinase MAK (MAK, Homo sapiens, UniProt P20794)", "One construct used (P20794 1-623)": "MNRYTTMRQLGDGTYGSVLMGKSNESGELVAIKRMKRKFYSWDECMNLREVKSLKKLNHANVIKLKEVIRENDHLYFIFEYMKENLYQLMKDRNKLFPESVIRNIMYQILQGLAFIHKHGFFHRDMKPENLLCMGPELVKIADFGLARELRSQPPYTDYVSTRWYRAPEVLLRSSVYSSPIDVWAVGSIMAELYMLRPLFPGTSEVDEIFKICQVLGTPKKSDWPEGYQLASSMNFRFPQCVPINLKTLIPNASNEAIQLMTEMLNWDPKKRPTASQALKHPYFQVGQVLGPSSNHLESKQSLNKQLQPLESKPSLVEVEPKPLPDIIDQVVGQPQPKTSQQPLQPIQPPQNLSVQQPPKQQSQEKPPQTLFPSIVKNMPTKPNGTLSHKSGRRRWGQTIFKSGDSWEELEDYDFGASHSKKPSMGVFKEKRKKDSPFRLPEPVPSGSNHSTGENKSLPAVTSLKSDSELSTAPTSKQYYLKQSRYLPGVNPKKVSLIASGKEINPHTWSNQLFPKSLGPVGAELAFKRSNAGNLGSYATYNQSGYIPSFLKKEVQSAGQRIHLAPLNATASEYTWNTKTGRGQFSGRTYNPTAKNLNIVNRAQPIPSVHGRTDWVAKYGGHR", "note": "Each line is one published result; the experiments were not run side by side."}
{"Compound": "Cc1cnc(Nc2ccc(C(=O)N3CCC(N4CCCC4)CC3)cc2)nc1-c1cc2ccccc2s1", "read-out": "binding", "technique": "competition with immobilised ligand", "concentration": "1 µM", "remaining binding [%]": 100}
{"Compound": "Cn1nc(C(=O)NCc2ccc(C(=O)O)cc2)cc1-c1ccc2[nH]ccc2c1", "read-out": "cell-free assay", "technique": "competition with immobilised ligand", "concentration": "0.1 µM", "remaining binding [%]": 92}
{"Compound": "O=C(NCCCN1CCOCC1)c1ccc(Nc2nccc(-c3cc4ccccc4s3)n2)cc1", "read-out": "binding", "technique": "competition with immobilised ligand", "concentration": "1 µM", "remaining binding [%]": 100}
{"Compound": "O=C(Nc1c[nH]nc1C(=O)NC1CCNCC1)c1cc(F)cc(F)c1", "read-out": "binding", "technique": "competition with immobilised ligand", "concentration": "1 µM", "remaining binding [%]": 78}
{"Compound": "NS(=O)(=O)c1cc(NC(=O)Cc2ccccc2)ccc1Oc1cccc(Cl)c1", "read-out": "cell-free assay", "technique": "competition with immobilised ligand", "concentration": "1 µM", "remaining binding [%]": 100}
{"Compound": "N[C@@H]1CCN(c2nccc(-c3cnn4ncccc34)n2)C1", "read-out": "binding", "concentration": "1 µM", "remaining binding [%]": 100}
{"Compound": "CCN1CCN(Cc2ccc(C(=O)Nc3ccc(C)c(Oc4ccc5c(c4)CC(=O)N5)c3)cc2C(F)(F)F)CC1", "read-out": "binding", "technique": "competition with immobilised ligand", "concentration": "1 µM", "remaining binding [%]": 100}
{"Compound": "O=C(N1CCS(=O)(=O)CC1)N1C[C@H](c2ccc(OC(F)(F)F)cc2)C[C@H](c2nc(C3CC3)no2)C1", "read-out": "binding", "technique": "competition with immobilised ligand", "concentration": "1 µM", "remaining binding [%]": 100}
{"Compound": "FC(F)(F)Oc1cccc(-c2cnc3ccc(-c4ccncc4)nn23)c1", "read-out": "cell-free assay", "technique": "competition with immobilised ligand", "concentration": "5 µM", "remaining binding [%]": 99}
{"Compound": "O=C(Nc1cccnn1)N1CCC(=Cc2cccc(Oc3ccc(C(F)(F)F)cn3)c2)CC1", "read-out": "cell-free assay", "technique": "competition with immobilised ligand", "concentration": "1 µM", "remaining binding [%]": 100}
{"Compound": "C[C@@H]1CCN(c2nccc(-c3cnn4ncccc34)n2)C1", "read-out": "binding", "concentration": "1 µM", "remaining binding [%]": 97}
{"Compound": "COc1ncc2cc3ccccc3nc2c1C#N", "read-out": "binding", "technique": "competition with immobilised ligand", "concentration": "5 µM", "remaining binding [%]": 87}
{"Compound": "CN(C)c1nccc(-c2cnc3ncccn23)n1", "read-out": "binding", "concentration": "1 µM", "remaining binding [%]": 100}
{"Compound": "O=C(c1ccc(Nc2ncc(Cl)c(-c3ccc(Cl)s3)n2)cc1)N1CCC(N2CCCC2)CC1", "read-out": "binding", "technique": "competition with immobilised ligand", "concentration": "1 µM", "remaining binding [%]": 85}
{"Compound": "CN(C)c1nccc(-c2cnn3ncccc23)n1", "read-out": "binding", "concentration": "1 µM", "remaining binding [%]": 100}
{"Compound": "CNC(=O)[C@@H]1CC[C@@H](n2c(-c3ccc4cnccc4c3)nc3ccc(C(=O)NCc4cccc(C(N)=O)c4)cc32)C1", "read-out": "binding", "technique": "competition with immobilised ligand", "concentration": "1 µM", "remaining binding [%]": 80}
{"Compound": "CC1CCCN1c1nccc(-c2cnn3ncccc23)n1 (stereo not shown)", "read-out": "binding", "concentration": "1 µM", "remaining binding [%]": 100}
{"Compound": "O=C(Nc1cnc(Oc2ccc(F)cc2)nc1)N1CCc2ncccc2[C@@H]1c1ccc(F)cc1", "read-out": "cell-free assay", "technique": "competition with immobilised ligand", "concentration": "1 µM", "remaining binding [%]": 100}
{"Compound": "CN(CCCC(F)(F)F)c1nccc(-c2cnn3ncccc23)n1", "read-out": "binding", "concentration": "1 µM", "remaining binding [%]": 100}
{"Compound": "Nc1ncc2c(n1)-c1c([nH]c3ccc(C#CC4CC4)cc13)CCCC2", "read-out": "binding", "technique": "competition with immobilised ligand", "concentration": "1 µM", "remaining binding [%]": 100}
{"Compound": "CN(C)c1ncc(F)c(-c2cnn3ncccc23)n1", "read-out": "binding", "concentration": "1 µM", "remaining binding [%]": 91}
{"Compound": "O=C1CCc2cc(Nc3cc(OC4CCOCC4)c([N+](=O)[O-])cc3Cl)ccc2N1", "read-out": "cell-free assay", "technique": "competition with immobilised ligand", "concentration": "1 µM", "remaining binding [%]": 100}
